# Data taken from ChEMBL document CHEMBL3616416, “Imidazolidine-4-one derivatives in the search for novel chemosensitizers of Staphylococcus aureus MRSA: synthesis, biological evaluation and molecular modeling studies” (Eur J Med Chem, 2015).
# Calls of active or inactive are those of the source. No cut-off for these calls is given here.
# Key:
# Staphylococcus aureus [1] = test: Potentiation of neomycin-induced antibacterial activity against Staphylococcus aureus ATCC 25923 assessed as reduction in […] MIC incubated for 20 hrs by serial dilution broth microplate method; type: functional, organism-based
# Staphylococcus aureus [2] = test: Potentiation of ciprofloxacin -induced antibacterial activity against Staphylococcus aureus ATCC 25923 assessed as reduction in […] MIC incubated for 20 hrs by serial dilution broth microplate method; type: functional, organism-based
# [3] = molecular target: T1, Methicillin resistance mecR1 protein (Staphylococcus aureus) (UniProt P0A0B1); test: Inhibition of MecR1 in methicillin-resistant Staphylococcus aureus HEMSA assessed as reduction in ampicillin and sulbactam MIC at 0.0039 mM incubated for 20 hrs by serial dilution broth microplate method
# T1 sequence (whole entry): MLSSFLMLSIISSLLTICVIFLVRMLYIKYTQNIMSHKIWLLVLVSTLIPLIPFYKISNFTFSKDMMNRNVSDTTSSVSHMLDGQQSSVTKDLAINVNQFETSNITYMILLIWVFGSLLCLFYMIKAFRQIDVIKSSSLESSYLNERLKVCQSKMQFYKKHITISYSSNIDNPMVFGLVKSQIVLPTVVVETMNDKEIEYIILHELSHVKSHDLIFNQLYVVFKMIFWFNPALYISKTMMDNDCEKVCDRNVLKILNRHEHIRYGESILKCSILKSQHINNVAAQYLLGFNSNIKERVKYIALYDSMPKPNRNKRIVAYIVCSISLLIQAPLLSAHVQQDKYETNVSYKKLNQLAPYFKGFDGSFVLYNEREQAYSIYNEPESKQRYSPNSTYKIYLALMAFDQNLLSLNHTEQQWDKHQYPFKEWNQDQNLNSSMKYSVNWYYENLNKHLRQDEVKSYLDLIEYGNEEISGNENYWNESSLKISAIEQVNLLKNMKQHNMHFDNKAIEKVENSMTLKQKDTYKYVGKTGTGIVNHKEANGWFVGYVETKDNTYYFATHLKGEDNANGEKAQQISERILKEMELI
# Procedure, shortened: (§1)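 Chemosensitization in MRSA HEMSA 5 measured by CLSI broth microdilution in Mueller-Hinton broth. Serial two-fold dilutions of antibiotic (oxacillin, cloxacillin, ampicillin/sulbactam 2:1, ciprofloxacin or neomycin) combined with compound at fixed concentration not exceeding ¼ of its own MIC. Inoculum OD 0.5 diluted 1:100. Read after 20 h at 37 °C. Result given as fold reduction of antibiotic MIC.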
# Staphylococcus aureus [4] = test: Resistance index, ratio of MIC for methicillin-resistant Staphylococcus aureus HEMSA to MIC for Staphylococcus aureus ATCC 25923; type: functional
# [5] = molecular target: T1, Methicillin resistance mecR1 protein (Staphylococcus aureus); test: Inhibition of MecR1 in methicillin-resistant Staphylococcus aureus HEMSA assessed as reduction in neomycin MIC at 0.0039 mM incubated for 20 hrs by serial dilution broth microplate method; procedure, shortened: as §1
# [6] = molecular target: T1, Methicillin resistance mecR1 protein (Staphylococcus aureus); test: Inhibition of MecR1 in methicillin-resistant Staphylococcus aureus HEMSA assessed as reduction in ciprofloxacin MIC at 0.0039 mM incubated for 20 hrs by serial dilution broth microplate method; procedure, shortened: as §1
# Staphylococcus aureus [7] = test: Antimicrobial activity against methicillin-resistant Staphylococcus aureus HEMSA incubated for 20 hrs by serial dilution broth microplate method; type: functional
# Procedure, shortened: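 Broth microdilution MIC per CLSI in Mueller-Hinton broth against clinical isolate MRSA HEMSA 5. Bacterial suspension adjusted to OD 0.5, diluted 1:100 and added to serial two-fold dilutions of test agent. Ampicillin/sulbactam used at 2:1 ratio. Growth read after 20 h at 37 °C.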
# Staphylococcus aureus [8] = test: Potentiation of […] antibacterial activity against Staphylococcus aureus ATCC 25923 assessed as reduction in ampicillin and sulbactam MIC MIC incubated for 20 hrs by serial dilution broth microplate method; type: functional, organism-based
# Staphylococcus aureus [9] = test: Potentiation of oxacillin-induced antibacterial activity against Staphylococcus aureus ATCC 25923 assessed as reduction in oxacillin MIC at 0.0005 mM incubated for 20 hrs by serial dilution broth microplate method; type: functional, organism-based
# Staphylococcus aureus [10] = test: Antimicrobial activity against Staphylococcus aureus ATCC 25923 incubated for 20 hrs by serial dilution broth microplate method; type: functional; conditions: ATCC 25923, 20 h
# Procedure, shortened: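 Broth dilution per CLSI in Mueller-Hinton broth, serial two-fold dilutions; compounds alone against reference strain, inoculum from suspension at OD 0.5 diluted 1:100; read after 20 h at 37 °C. MIC taken as lowest concentration inhibiting growth.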
# [11] = molecular target: T1, Methicillin resistance mecR1 protein (Staphylococcus aureus); test: Inhibition of MecR1 in methicillin-resistant Staphylococcus aureus HEMSA assessed as reduction in oxacillin A MIC at 0.0039 mM incubated for 20 hrs by serial dilution broth microplate method; procedure, shortened: as §1
# Staphylococcus aureus [12] = test: Potentiation of […] antibacterial activity against Staphylococcus aureus ATCC 25923 assessed as reduction in cloxacillin MIC incubated for 20 hrs by serial dilution broth microplate method; type: functional, organism-based
# [13] = molecular target: T1, Methicillin resistance mecR1 protein (Staphylococcus aureus); test: Inhibition of MecR1 in methicillin-resistant Staphylococcus aureus HEMSA assessed as reduction in cloxacillin MIC at 0.0039 mM incubated for 20 hrs by serial dilution broth microplate method; procedure, shortened: as §1
# [14] = molecular target: T1, Methicillin resistance mecR1 protein (Staphylococcus aureus); test: Inhibition of MecR1 in methicillin-resistant Staphylococcus aureus HEMSA assessed as reduction in oxacillin A MIC at 0.25 mM incubated for 20 hrs by serial dilution broth microplate method; procedure, shortened: as §1
# Staphylococcus aureus [15] = test: Potentiation of oxacillin-induced antibacterial activity against Staphylococcus aureus ATCC 25923 assessed as reduction in oxacillin MIC at 0.5 mM incubated for 20 hrs by serial dilution broth microplate method; type: functional, organism-based
# [16] = molecular target: T1, Methicillin resistance mecR1 protein (Staphylococcus aureus); test: Inhibition of MecR1 in methicillin-resistant Staphylococcus aureus HEMSA assessed as reduction in cloxacillin MIC at 0.5 mM incubated for 20 hrs by serial dilution broth microplate method; procedure, shortened: as §1
# [17] = molecular target: T1, Methicillin resistance mecR1 protein (Staphylococcus aureus); test: Inhibition of MecR1 in methicillin-resistant Staphylococcus aureus HEMSA assessed as reduction in neomycin MIC at 0.5 mM incubated for 20 hrs by serial dilution broth microplate method; procedure, shortened: as §1
# [18] = molecular target: T1, Methicillin resistance mecR1 protein (Staphylococcus aureus); test: Inhibition of MecR1 in methicillin-resistant Staphylococcus aureus HEMSA assessed as reduction in oxacillin A MIC at 0.5 mM incubated for 20 hrs by serial dilution broth microplate method; procedure, shortened: as §1
# [19] = molecular target: T1, Methicillin resistance mecR1 protein (Staphylococcus aureus); test: Inhibition of MecR1 in methicillin-resistant Staphylococcus aureus HEMSA assessed as reduction in ampicillin and sulbactam MIC at 0.5 mM incubated for 20 hrs by serial dilution broth microplate method; procedure, shortened: as §1
# [20] = molecular target: T1, Methicillin resistance mecR1 protein (Staphylococcus aureus); test: Inhibition of MecR1 in methicillin-resistant Staphylococcus aureus HEMSA assessed as reduction in ciprofloxacin MIC at 0.5 mM incubated for 20 hrs by serial dilution broth microplate method; procedure, shortened: as §1
# [21] = molecular target: T1, Methicillin resistance mecR1 protein (Staphylococcus aureus); test: Inhibition of MecR1 in methicillin-resistant Staphylococcus aureus HEMSA assessed as reduction in ciprofloxacin MIC at 0.125 mM incubated for 20 hrs by serial dilution broth microplate method; procedure, shortened: as §1
# [22] = molecular target: T1, Methicillin resistance mecR1 protein (Staphylococcus aureus); test: Inhibition of MecR1 in methicillin-resistant Staphylococcus aureus HEMSA assessed as reduction in neomycin MIC at 0.125 mM incubated for 20 hrs by serial dilution broth microplate method; procedure, shortened: as §1
# [23] = molecular target: T1, Methicillin resistance mecR1 protein (Staphylococcus aureus); test: Inhibition of MecR1 in methicillin-resistant Staphylococcus aureus HEMSA assessed as reduction in oxacillin A MIC at 0.125 mM incubated for 20 hrs by serial dilution broth microplate method; procedure, shortened: as §1
# Staphylococcus aureus [24] = test: Potentiation of oxacillin-induced antibacterial activity against Staphylococcus aureus ATCC 25923 assessed as reduction in oxacillin MIC at 0.0625 mM incubated for 20 hrs by serial dilution broth microplate method; type: functional
# [25] = molecular target: T1, Methicillin resistance mecR1 protein (Staphylococcus aureus); test: Inhibition of MecR1 in methicillin-resistant Staphylococcus aureus HEMSA assessed as reduction in ampicillin and sulbactam MIC at 0.125 mM incubated for 20 hrs by serial dilution broth microplate method; procedure, shortened: as §1
# [26] = molecular target: T1, Methicillin resistance mecR1 protein (Staphylococcus aureus); test: Inhibition of MecR1 in methicillin-resistant Staphylococcus aureus HEMSA assessed as reduction in cloxacillin MIC at 0.125 mM incubated for 20 hrs by serial dilution broth microplate method; procedure, shortened: as §1
# [27] = molecular target: T1, Methicillin resistance mecR1 protein (Staphylococcus aureus); test: Inhibition of MecR1 in methicillin-resistant Staphylococcus aureus HEMSA assessed as reduction in ciprofloxacin MIC at 0.25 mM incubated for 20 hrs by serial dilution broth microplate method; procedure, shortened: as §1
# [28] = molecular target: T1, Methicillin resistance mecR1 protein (Staphylococcus aureus); test: Inhibition of MecR1 in methicillin-resistant Staphylococcus aureus HEMSA assessed as reduction in ampicillin and sulbactam MIC at 0.25 mM incubated for 20 hrs by serial dilution broth microplate method; procedure, shortened: as §1
# [29] = molecular target: T1, Methicillin resistance mecR1 protein (Staphylococcus aureus); test: Inhibition of MecR1 in methicillin-resistant Staphylococcus aureus HEMSA assessed as reduction in neomycin MIC at 0.25 mM incubated for 20 hrs by serial dilution broth microplate method; procedure, shortened: as §1
# [30] = molecular target: T1, Methicillin resistance mecR1 protein (Staphylococcus aureus); test: Inhibition of MecR1 in methicillin-resistant Staphylococcus aureus HEMSA assessed as reduction in cloxacillin MIC at 0.25 mM incubated for 20 hrs by serial dilution broth microplate method; procedure, shortened: as §1
Compound,Activity (Staphylococcus aureus [1]),Activity (Staphylococcus aureus [2]),Ratio (Staphylococcus aureus [4]),MIC (Staphylococcus aureus [7]) [µM],Activity (Staphylococcus aureus [8]),MIC (Staphylococcus aureus [10]) [µM],Activity (Staphylococcus aureus [12]),Activity (Staphylococcus aureus [15]),other results
O=C1NC(N2CCNCC2)=N/C1=C\c1cc2ccccc2c2ccccc12,inactive,inactive,8,15.6,inactive,1.9,inactive,–,inhibition [3]: inactive; inhibition [5]: inactive; inhibition [6]: inactive; Activity (Staphylococcus aureus [9]): inactive; inhibition [11]: inactive; fold change (FC) [13]: 2
CC1(c2cccc3ccccc23)NC(=O)N(CCCCCN)C1=O (stereo not drawn),–,–,–,1000,–,> 1000,–,inactive,inhibition [14]: inactive
COc1ccc(/C=C2\NC(=O)N(CC(O)CNCCCN3CCN(C)CC3)C2=O)cc1 (stereo not drawn),inactive,inactive,–,> 1000,inactive,> 1000,inactive,inactive,fold change (FC) [16]: 8; inhibition [17]: inactive; fold change (FC) [18]: 2; fold change (FC) [19]: 2; fold change (FC) [20]: 2
CC1(c2cccc3ccccc23)NC(=O)N(CCCN)C1=O (stereo not drawn),inactive,inactive,–,> 1000,inactive,> 1000,inactive,inactive,inhibition [16]: inactive; inhibition [17]: inactive; inhibition [18]: inactive; inhibition [19]: inactive; inhibition [20]: inactive
O=C1NC(N2CCNCC2)=N/C1=C\c1cccs1,inactive,inactive,–,> 1000,inactive,> 1000,inactive,inactive,inhibition [16]: inactive; inhibition [17]: inactive; inhibition [18]: inactive; inhibition [19]: inactive; inhibition [20]: inactive
Cc1onc(-c2ccccc2)c1C(=O)N[C@@H]1C(=O)N2[C@@H]1SC(C)(C)[C@@H]2C(=O)O [OXACILLIN],–,–,>1500,710,–,0.47,–,–,–
O=C1N/C(=C\c2ccc(Cl)cc2)C(=O)N1CC(O)CN1CCNCC1 (stereo not drawn),–,–,–,1000,–,> 1000,–,–,–
O=C1NC(N2CCNCC2)=N/C1=C\c1ccc2ccccc2c1,inactive,inactive,2,500,inactive,250,inactive,–,fold change (FC) [21]: 4; inhibition [22]: inactive; fold change (FC) [23]: 128; fold change (FC) (Staphylococcus aureus [24]): 2; fold change (FC) [25]: 4; fold change (FC) [26]: 256
O=C1NC(N2CCNCC2)=N/C1=C\c1ccc(Cl)cc1,–,–,–,500,–,> 1000,–,inactive,inhibition [23]: inactive
Cc1onc(-c2ccccc2Cl)c1C(=O)N[C@@H]1C(=O)N2[C@@H]1SC(C)(C)[C@@H]2C(=O)O [CLOXACILLIN],–,–,–,160,–,0.42,–,–,–
NC[C@@H]1O[C@H](O[C@H]2[C@@H](O)[C@H](O[C@@H]3[C@@H](O)[C@H](N)C[C@H](N)[C@H]3O[C@H]3O[C@H](CN)[C@@H](O)[C@H](O)[C@H]3N)O[C@@H]2CO)[C@H](N)[C@@H](O)[C@@H]1O [FRAMYCETIN],–,–,240,240,–,1,–,–,–
O=C1NC(N2CCNCC2)=N/C1=C\c1ccsc1,inactive,inactive,–,1000,inactive,> 1000,inactive,inactive,inhibition [27]: inactive; inhibition [28]: inactive; inhibition [14]: inactive; inhibition [29]: inactive; inhibition [30]: inactive
CC1(c2cccc3ccccc23)NC(=O)N(CCCCN)C1=O (stereo not drawn),–,–,–,> 1000,–,> 1000,–,inactive,inhibition [18]: inactive
O=C(O)c1cn(C2CC2)c2cc(N3CCNCC3)c(F)cc2c1=O [CIPROFLOXACIN],–,–,37,14,–,0.38,–,–,–
O=C1N/C(=C\c2ccc(Cl)cc2Cl)C(=O)N1CC(O)CN1CCNCC1 (stereo not drawn),–,–,–,> 1000,–,> 1000,–,inactive,inhibition [18]: inactive
